The Ki is a measure of affinity in units of concentration, obtained from inhibition or displacement. A lower Ki goes with tighter binding.

For test [1], the species on record is Homo sapiens. In words: Selectivity ratio, Ki for human adrenergic alpha-1b receptor to Ki for human adrenergic alpha-1d receptor. The procedure, abridged:
(§1)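 Competition binding against 125I-HEAT on COS cell membranes expressing cloned human α1a-, α1b- or α1d-adrenergic receptor. Affinities are reported as Ki (nM). Selectivity is expressed as Ki(α1b)/Ki(α1a) and Ki(α1b)/Ki(α1d).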

Test [2] concerns the target T1, Alpha-1A adrenergic receptor (Homo sapiens, UniProt P35348).
T1 sequence (P35348 whole entry): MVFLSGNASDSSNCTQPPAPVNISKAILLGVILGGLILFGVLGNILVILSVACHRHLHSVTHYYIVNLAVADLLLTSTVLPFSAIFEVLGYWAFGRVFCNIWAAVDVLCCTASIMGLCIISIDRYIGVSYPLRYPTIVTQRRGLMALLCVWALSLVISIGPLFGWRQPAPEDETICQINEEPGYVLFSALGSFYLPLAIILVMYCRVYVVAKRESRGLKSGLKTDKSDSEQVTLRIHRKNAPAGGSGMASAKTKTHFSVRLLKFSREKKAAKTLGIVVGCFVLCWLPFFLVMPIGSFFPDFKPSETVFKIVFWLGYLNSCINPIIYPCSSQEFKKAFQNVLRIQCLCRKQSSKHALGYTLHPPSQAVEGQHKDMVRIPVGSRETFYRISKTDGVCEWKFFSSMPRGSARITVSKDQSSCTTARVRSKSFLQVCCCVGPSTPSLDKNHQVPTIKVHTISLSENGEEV
In words: Displacement of [125]HEAT from human adrenergic alpha-1a receptor expressed in COS cells.

The target in test [3] is Adrenergic receptors; alpha-1 A & B (Homo sapiens) (UniProt P35348+P35368). In words: Selectivity ratio, Ki for human adrenergic alpha-1b receptor to Ki for human adrenergic alpha-1a receptor. The format is protein assay. In outline: as §1
The target in test [4] is T2, Alpha-1D adrenergic receptor (Homo sapiens, UniProt P25100).
T2 sequence (P25100 whole entry): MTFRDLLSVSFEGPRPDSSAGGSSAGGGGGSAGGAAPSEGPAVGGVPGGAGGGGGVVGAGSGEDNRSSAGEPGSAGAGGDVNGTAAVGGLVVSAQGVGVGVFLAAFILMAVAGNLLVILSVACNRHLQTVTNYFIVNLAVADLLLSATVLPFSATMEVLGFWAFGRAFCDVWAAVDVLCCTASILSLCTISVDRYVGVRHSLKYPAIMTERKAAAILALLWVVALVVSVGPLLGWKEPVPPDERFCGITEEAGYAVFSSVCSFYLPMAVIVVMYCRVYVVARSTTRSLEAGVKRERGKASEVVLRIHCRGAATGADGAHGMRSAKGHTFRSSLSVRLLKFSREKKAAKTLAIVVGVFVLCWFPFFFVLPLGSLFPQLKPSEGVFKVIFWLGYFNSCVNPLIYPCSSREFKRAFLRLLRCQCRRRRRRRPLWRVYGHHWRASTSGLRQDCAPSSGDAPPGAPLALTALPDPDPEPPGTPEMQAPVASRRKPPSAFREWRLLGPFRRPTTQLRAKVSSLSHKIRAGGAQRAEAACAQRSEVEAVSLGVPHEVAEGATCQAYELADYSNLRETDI
Nature of the test: Displacement of [125]HEAT from human adrenergic alpha-1d receptor expressed in COS cells.

Test [5] addresses T3, Alpha-1B adrenergic receptor (Homo sapiens, UniProt P35368).
T3 sequence (P35368 whole entry): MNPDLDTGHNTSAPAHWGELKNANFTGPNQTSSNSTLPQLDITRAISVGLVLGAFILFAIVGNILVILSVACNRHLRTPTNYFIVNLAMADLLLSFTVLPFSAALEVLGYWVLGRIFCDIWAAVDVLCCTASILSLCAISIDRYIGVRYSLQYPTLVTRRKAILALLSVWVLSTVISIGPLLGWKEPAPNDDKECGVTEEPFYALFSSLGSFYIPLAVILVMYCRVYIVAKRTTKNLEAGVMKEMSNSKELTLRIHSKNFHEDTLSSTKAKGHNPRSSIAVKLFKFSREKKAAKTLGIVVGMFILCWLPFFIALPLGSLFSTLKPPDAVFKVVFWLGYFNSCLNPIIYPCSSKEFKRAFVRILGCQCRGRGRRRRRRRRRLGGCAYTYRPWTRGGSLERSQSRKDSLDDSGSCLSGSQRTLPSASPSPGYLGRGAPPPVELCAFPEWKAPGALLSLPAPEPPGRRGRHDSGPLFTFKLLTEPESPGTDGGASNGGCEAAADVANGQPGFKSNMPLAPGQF
In words: Displacement of [125]HEAT from human adrenergic alpha-1b receptor expressed in COS cells.

Turning to `CC(C)Oc1ccccc1N1CCN(C2CCC(N3C(=O)c4cccnc4C3=O)CC2)CC1` (stereo not drawn), the Ratio Ki worked out at 30 in test [1] and 56 in test [3]. Further, the Ki worked out at 0.8 nM in test [2] and 1.5 nM in test [4].

`CC(C)Oc1ccccc1N1CCN(C2CCC(N3C(=O)c4ccncc4C3=O)CC2)CC1` (stereo not drawn): the values for the Ratio Ki in test [1] and in test [3] were 28 and 56, respectively. Further, the results for the Ki in test [2] and in test [4] were 0.4 nM and 0.8 nM, respectively.

For the compound `CC(C)Oc1ccccc1N1CCN(C2CCC(N3C(=O)c4cc(Cl)c(Cl)cc4C3=O)CC2)CC1` (stereo not drawn), the Ratio Ki in test [1] was determined as 3610; in test [3], 401. In test [4], this compound gave an inhibition constant Ki of 0.3 nM.

Consider `CC(C)Oc1ccccc1N1CCN(C2CCC(N3C(=O)c4ccc5ccccc5c4C3=O)CC2)CC1` (stereo not drawn), for which the Ki in test [5] was found to be 15 nM; in test [2], 1.8 nM; in test [4], 0.2 nM. For the same compound, the Ratio Ki in test [1] was determined as 75; in test [3], 8.

Take `CC(C)Oc1ccccc1N1CCN(C2CCC(N3C(=O)c4c(F)c(F)c(F)c(F)c4C3=O)CC2)CC1` (stereo not drawn): the results for the Ratio Ki in test [1] and in test [3] were 136 and 109, respectively.

Regarding `CC(C)Oc1ccccc1N1CCN(C2CCC(N3C(=O)c4cccc(F)c4C3=O)CC2)CC1` (stereo in doubt; 6c) [listing 1 of 2 here], the Ki in test [5] was 18 nM; in test [2], 0.2 nM; in test [4] it was 0.09 nM.

Take `CC(C)Oc1ccccc1N1CCN(C2CCC(N3C(=O)c4cccc(F)c4C3=O)CC2)CC1` (stereo in doubt; 6c) [listing 2 of 2 here]: the Ratio Ki in test [1] was 200; in test [3], 90.

In the case of `CC(C)Oc1ccccc1N1CCN(C2CCC(N3C(=O)c4cccc(F)c4C3=O)CC2)CC1` (stereo in doubt; 6d) [listing 1 of 2 here], the results for the Ki in test [5], in test [2] and in test [4] were 127 nM, 1 nM and 14.9 nM, respectively.

Turning to `CC(C)Oc1ccccc1N1CCN(C2CCC(N3C(=O)c4cccc(F)c4C3=O)CC2)CC1` (stereo in doubt; 6d) [listing 2 of 2 here], the results for the Ratio Ki in test [1] and in test [3] were 9 and 127, respectively.

Take `CC(C)Oc1ccccc1N1CCN(C2CCC(N3C(=O)c4ccc5ccc(F)cc5c4C3=O)CC2)CC1` (stereo in doubt; 6f) [listing 1 of 2 here]: the Ki came out at 269 nM in test [5], 15 nM in test [2] and 16.4 nM in test [4].

Regarding `CC(C)Oc1ccccc1N1CCN(C2CCC(N3C(=O)c4ccc5ccc(F)cc5c4C3=O)CC2)CC1` (stereo in doubt; 6f) [listing 2 of 2 here], the Ratio Ki stood at 16 in test [1] and 18 in test [3].

For `CC(C)Oc1ccccc1N1CCN(C2CCC(N3C(=O)c4ccc5ccc(F)cc5c4C3=O)CC2)CC1` (stereo in doubt; 6g) [listing 1 of 2 here], the inhibition constant Ki in test [5] was determined as 46.5 nM; in test [2] it was 3.9 nM; in test [4], 0.5 nM.

As for `CC(C)Oc1ccccc1N1CCN(C2CCC(N3C(=O)c4ccc5ccc(F)cc5c4C3=O)CC2)CC1` (stereo in doubt; 6g) [listing 2 of 2 here], the Ratio Ki is 93 in test [1] and 12 in test [3].

The values are drawn from ChEMBL document CHEMBL1146388, “1-Arylpiperazinyl-4-cyclohexylamine derived isoindole-1,3-diones as potent and selective alpha-1a/1d adrenergic receptor ligands” (Bioorg Med Chem Lett, 2007).
